Measured values as given in ChEMBL document CHEMBL4138117, “Pentapeptides for the treatment of small cell lung cancer: Optimisation by Nind-alkyl modification of the tryptophan side chain” (Eur J Med Chem, 2017).
Calls of active or inactive are those of the source. The rule behind the calls is not given here. *1 amine or outer side, *2 acyl side, *3 side chain or, on linkers, in order; H or OH if unused. Where a SMILES comes first, the peptide text is derived from it. [ ]: non-standard residue; d: D form. X1 = C=CC(C)(C)n1cc(C[C@@H](N[*:1])C(=O)[*:2])c2ccccc21; dTrp(1-Bu) = CCCCn1cc(C[C@@H](N)C(=O)O)c2ccccc21; dNMeF = CN[C@H](Cc1ccccc1)C(=O)O

Key:
[1] = system: DMS-79; assay: Induction of apoptosis in human DMS79 cells assessed as increase in late apoptotic cells at 6 uM after 48 hrs by acridine orange/ethidium bromide staining-based inverted fluorescence microscopic method; format: functional, cell-based
Method in brief: (§1)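 Cells seeded at 1 x 10^4 cells/well and treated with peptide at 6 µM final in complete medium for 48 h at 37 °C, 5% CO2, with an untreated control. Then 1:1 AO/EB mix (100 µg/ml of each dye in PBS) added and cells viewed by inverted fluorescence microscopy at 10x.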

[2] = system: NCI-H69; assay: Induction of apoptosis in human H69 cells assessed as increase in late apoptotic cells at 6 uM after 48 hrs by acridine orange/ethidium bromide staining-based inverted fluorescence microscopic method; format: functional, cell-based; method in brief: as §1
[3] = system: DMS-79; assay: Induction of apoptosis in human DMS79 cells assessed as chromatin condensation at 6 uM after 48 hrs by acridine orange/ethidium bromide staining-based inverted fluorescence microscopic method; format: functional, cell-based; method in brief: as §1
[4] = Retention time of the compound in mouse plasma at 400 ug/ml after 3 hrs by RP-HPLC method; format: ADME, cell-free
Method in brief: (§2)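 Peptide added to neat mouse plasma at 400 µg/ml and held at 37 °C. Aliquots taken at 0, 3, 24 and 48 h and analysed by RP-HPLC on a C8 column. Parent and degradation product(s) reported as relative percentage; n = 3.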

[5] = system: DMS-79; assay: Induction of apoptosis in human DMS79 cells assessed as cell shrinkage at 6 uM after 48 hrs by acridine orange/ethidium bromide staining-based inverted fluorescence microscopic method; format: functional; method in brief: as §1
[6] = Drug metabolism in neat mouse plasma at 400 ug/ml by RP-HPLC method; format: ADME, cell-free; conditions: TDE = time-dependent effect; method in brief: as §2
[7] = system: NCI-H69; assay: Induction of apoptosis in human H69 cells assessed as chromatin condensation at 6 uM after 48 hrs by acridine orange/ethidium bromide staining-based inverted fluorescence microscopic method; format: functional, cell-based; method in brief: as §1
[8] = system: DMS-79; assay: Induction of apoptosis in human DMS79 cells assessed as loss of plasma membrane integrity at 6 uM after 48 hrs by acridine orange/ethidium bromide staining-based inverted fluorescence microscopic method; format: functional, cell-based; method in brief: as §1
[9] = Metabolic stability in CD1 mouse liver S9 fraction at 400 ug/ml after 1 to 3 hrs in presence of UDPGA, NADPH, GSH, PAPS by RP-HPLC method; format: ADME, subcellular
Method in brief: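 Male CD-1 mouse liver S9 fraction incubated with peptide as in the plasma study, at 37 °C. Reaction started by adding a 1:1:1:1 cofactor mix made in 200 mM Tris pH 7.4 with 2 mM MgCl2; final levels NADPH 1 mM, UDPGA 0.5 mM, GSH 0.05 mM, PAPS 0.05 mg/ml. Aliquots at 0, 1, 2 and 3 h analysed by RP-HPLC.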

[10] = Drug metabolism in mouse plasma at 400 ug/ml after 48 hrs by mass spectrophotometric method; format: ADME, cell-free
[11] = system: NCI-H69; assay: Induction of apoptosis in human H69 cells assessed as increase in necrotic cells at 6 uM after 48 hrs by acridine orange/ethidium bromide staining-based inverted fluorescence microscopic method; format: functional, cell-based; method in brief: as §1
[12] = Retention time of the compound in mouse plasma at 400 ug/ml after 48 hrs by RP-HPLC method; format: ADME, cell-free; method in brief: as §2
[13] = Retention time of the compound in mouse plasma at 400 ug/ml measured immediately after compound addition by RP-HPLC method; format: ADME, cell-free; method in brief: as §2
[14] = system: DMS-79; assay: Induction of apoptosis in human DMS79 cells assessed as increase in necrotic cells at 6 uM after 48 hrs by acridine orange/ethidium bromide staining-based inverted fluorescence microscopic method; format: functional, cell-based; method in brief: as §1
[15] = system: NCI-H69; assay: Induction of apoptosis in human H69 cells assessed as cell shrinkage at 6 uM after 48 hrs by acridine orange/ethidium bromide staining-based inverted fluorescence microscopic method; format: functional; method in brief: as §1
[16] = Retention time of the compound in mouse plasma at 400 ug/ml after 24 hrs by RP-HPLC method; format: ADME, cell-free; method in brief: as §2
[17] = system: NCI-H69; assay: Induction of apoptosis in human H69 cells assessed as loss of plasma membrane integrity at 6 uM after 48 hrs by acridine orange/ethidium bromide staining-based inverted fluorescence microscopic method; format: functional, cell-based; method in brief: as §1
[18] = Metabolic stability in neat mouse plasma assessed as parent compound remaining at 400 ug/ml after 3 hrs by RP-HPLC method; format: ADME, cell-free; conditions: read-out: Stability; method in brief: as §2
[19] = system: NCI-H69; assay: Cytotoxicity against human H69 cells assessed as decrease in cell viability after 48 hrs by resazurin dye-based assay; format: functional; conditions: NCI-H69, 48 h
Method in brief: (§3)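 H69 and DMS79 suspension cells grown in 10% FBS/RPMI-1640 at 37 °C, 5% CO2. Seeded at 1 x 10^4 cells/well in triplicate and given peptide the same day at 0.1–30 µM final, diluted in 50% FBS/saline. After 48 h, resazurin (0.125 mg/ml in PBS) added for 5 h, then fluorescence read and % viability calculated. Three independent repeats; IC50 taken from dose-response curves.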

[20] = Metabolic stability in neat mouse plasma assessed as parent compound remaining at 400 ug/ml after 48 hrs by RP-HPLC method; format: ADME, cell-free; conditions: read-out: Stability; method in brief: as §2
[21] = system: DMS-79; assay: Cytotoxicity against human DMS79 cells assessed as decrease in cell viability after 48 hrs by resazurin dye-based assay; format: functional; conditions: DMS-79, 48 h; method in brief: as §3
[22] = system: DMS-79; assay: Induction of apoptosis in human DMS79 cells assessed as early apoptotic cells at 6 uM after 24 hrs by Annexin V/SYTOX Blue staining-based flow cytometric method (reference value: 6.4 +/- 0.4%); format: functional
[23] = system: DMS-79; assay: Induction of apoptosis in human DMS79 cells assessed as late apoptotic cells at 2 uM after 24 hrs by Annexin V/SYTOX Blue staining-based flow cytometric method (reference value: 28.6 +/- 8.2%); format: functional
[24] = system: DMS-79; assay: Induction of apoptosis in human DMS79 cells assessed as necrotic cells at 6 uM after 24 hrs by Annexin V/SYTOX Blue staining-based flow cytometric method (reference value: 3.3 +/- 0.6%); format: functional
[25] = Drug metabolism in mouse plasma assessed as formation of (3R,6R,9S,12R,15S)-3,9-dibenzyl-6-((1H-indol-3-yl)methyl)-12-((1-butyl-1H-indol-3-yl)methyl)-15-isobutyl-4,7,10,13-tetraoxo-2,5,8,11,14-pentaazahexadecan-16-oic acid at 400 ug/ml after 3 to 48 hrs by RP-HPLC method
[26] = system: DMS-79; assay: Induction of apoptosis in human DMS79 cells assessed as viable cells after 24 hrs by Annexin V/SYTOX Blue staining-based flow cytometric method; format: functional, cell-based
[27] = system: DMS-79; assay: Induction of apoptosis in human DMS79 cells assessed as viable cells at 6 uM after 24 hrs by Annexin V/SYTOX Blue staining-based flow cytometric method (reference value: 61.7 +/- 9.1%); format: functional; conditions: DMS-79, 24 h, read-out: Activity
[28] = Drug metabolism in mouse plasma assessed as formation of (3R,6R,9S,12R,15S)-3,9-dibenzyl-6,12-bis((1-butyl-1H-indol-3-yl)methyl)-15-isobutyl-4,7,10,13-tetraoxo-2,5,8,11,14-pentaazahexadecan-16-oic acid at 400 ug/ml after 48 hrs by mass spectrophotometric method; format: ADME, cell-free
[29] = system: DMS-79; assay: Induction of apoptosis in human DMS79 cells assessed as necrotic cells at 2 uM after 24 hrs by Annexin V/SYTOX Blue staining-based flow cytometric method (reference value: 3.3 +/- 0.6%); format: functional
[30] = system: DMS-79; assay: Induction of apoptosis in human DMS79 cells assessed as late apoptotic cells at 6 uM after 24 hrs by Annexin V/SYTOX Blue staining-based flow cytometric method (reference value: 28.6 +/- 8.2%); format: functional
[31] = system: DMS-79; assay: Induction of apoptosis in human DMS79 cells assessed as viable cells at 2 uM after 24 hrs by Annexin V/SYTOX Blue staining-based flow cytometric method (reference value: 61.7 +/- 9.1%); format: functional; conditions: DMS-79, 24 h, read-out: Activity
[32] = system: DMS-79; assay: Induction of apoptosis in human DMS79 cells assessed as early apoptotic cells at 2 uM after 24 hrs by Annexin V/SYTOX Blue staining-based flow cytometric method (reference value: 6.4 +/- 0.4%); format: functional
[33] = Drug level in mouse plasma treated with (S)-2-((3R,6R,9S,12R)-3,9-dibenzyl-6,12-bis((1-butyl-1H-indol-3-yl)methyl)-4,7,10-trioxo-2,5,8,11-tetraazatridecanamido)-4-methylpentanamide at 400 ug/ml after 48 hrs by mass spectrophotometric method; format: ADME, cell-free
[34] = Drug level in mouse plasma treated with (S)-2-((3R,6R,9S,12R)-3,9-dibenzyl-6,12-bis((1-butyl-1H-indol-3-yl)methyl)-4,7,10-trioxo-2,5,8,11-tetraazatridecanamido)-4-methylpentanamide at 400 ug/ml after 3 to 48 hrs by RP-HPLC method; format: ADME, cell-free; method in brief: as §2

Row | SMILES | Retention_time [4] [min] | Drug metabolism [6] | Stability [9] | Drug metabolism [10] | Retention_time [12] [min] | Retention_time [13] [min] | Retention_time [16] [min] | Activity [1] | Activity [2] | Activity [3] | Activity [5] | Activity [7] | Activity [8] | Activity [11] | Activity [14] | Activity [15] | Activity [17] | IC50 [19] [µM] | IC50 [21] [µM] | also measured
1 | CCCCn1cc(C[C@@H](NC(=O)[C@H](Cc2ccccc2)NC(=O)[C@@H](Cc2cn(CCCC)c3ccccc23)NC(=O)[C@@H](Cc2ccccc2)NC)C(=O)N[C@@H](CC(C)C)C(N)=O)c2ccccc21 (H-[dNMeF][dTrp(1-Bu)]F[dTrp(1-Bu)]L-NH2) | 27.93 | Tde | Stable | Metabolite_Notdetected | 27.94 | 27.53 | 27.94 | Active | Active | Active | Active | Active | Active | Active | Active | Active | Active | – | – | –
2 | C=CC(C)(C)n1cc(C[C@@H](NC(=O)[C@H](Cc2ccccc2)NC(=O)[C@@H](Cc2c[nH]c3ccccc23)NC(=O)[C@@H](Cc2ccccc2)NC)C(=O)N[C@@H](CC(C)C)C(N)=O)c2ccccc21 (H-[dNMeF][dW]F[X1]L-NH2) | 24.89 | Tde | – | Metabolite_Detected | 24.86 | 24.62 | 24.86 | – | – | – | – | – | – | – | – | – | – | 2.84 | 4.37 | remaining at 3 h, 400 ug/ml [18]: 87.8%; remaining at 48 h, 400 ug/ml [20]: 35.9%
3 | CN[C@H](Cc1ccccc1)C(=O)N[C@H](Cc1c[nH]c2ccccc12)C(=O)N[C@@H](Cc1ccccc1)C(=O)N[C@H](Cc1c[nH]c2ccccc12)C(=O)N[C@@H](CC(C)C)C(N)=O (H-[dNMeF][dW]F[dW]L-NH2) | – | – | – | – | – | – | – | – | – | – | – | – | – | – | – | – | – | 30.7 | 23 | –

Continued, in another order:

Row | Retention_time [4] [min] | Drug metabolism [6] | Stability [9] | Drug metabolism [10] | Retention_time [12] [min] | Retention_time [13] [min] | Retention_time [16] [min] | SMILES | Activity [1] | Activity [2] | Activity [3] | Activity [5] | Activity [7] | Activity [8] | Activity [11] | Activity [14] | Activity [15] | Activity [17] | IC50 [19] [µM] | IC50 [21] [µM] | also measured
4 | 25.29 | Tde | Stable | – | 25.23 | 25 | 25.26 | CCCCn1cc(C[C@@H](NC(=O)[C@H](Cc2ccccc2)NC(=O)[C@@H](Cc2c[nH]c3ccccc23)NC(=O)[C@@H](Cc2ccccc2)NC)C(=O)N[C@@H](CC(C)C)C(N)=O)c2ccccc21 (H-[dNMeF][dW]F[dTrp(1-Bu)]L-NH2) | Active | Active | Active | Active | Active | Active | Active | Active | Active | Active | – | – | Activity [22]: 1.9%; Activity [23]: 36.4%; Activity [24]: 1.6%; Drug metabolism [25]: Metabolite_Detected; Activity [26]: Dose-dependent effect; viability at 6 µM [27]: 1%; Drug metabolism [28]: Metabolite_Detected; Activity [29]: 2.3%; Activity [30]: 95.5%; viability at 2 µM [31]: 53.3%; Activity [32]: 8%
5 | 25.3 | – | – | Metabolite_Notdetected | 25.27 | 25.36 | 25.29 | CCCCn1cc(C[C@@H](NC(=O)[C@H](Cc2ccccc2)NC(=O)[C@@H](Cc2c[nH]c3ccccc23)NC(=O)[C@@H](Cc2ccccc2)NC)C(=O)N[C@@H](CC(C)C)C(=O)O)c2ccccc21 (H-[dNMeF][dW]F[dTrp(1-Bu)]L-OH) | – | – | – | – | – | – | – | – | – | – | > 30 | > 30 | Drug metabolism [33]: Metabolite_Detected; Drug metabolism [34]: Metabolite_Detected
